Experimental data published in ChEMBL document CHEMBL5550192, “Discovery of first-in-class PROTACs targeting maternal embryonic leucine zipper kinase (MELK) for the treatment of Burkitt lymphoma” (RSC Med Chem, 2024).
Blank lines part the entries; values can stand above or below the compound they belong to. Activity calls are given as the source filed them. The calls are words filed in the database; no cut-off is given here.

Legend:
[1] = target: T1, Protein cereblon/Maternal embryonic leucine zipper kinase (Homo sapiens, UniProt Q14680+Q96SW2); test: PROTAC activity at CRBN/MELK in human Ramos cells assessed as induction of MELK degradation by immunoblot analysis; type: cell-based
How it was run: (§1)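 Ramos cells in 12-well plates (1 mL medium) treated with compound at various concentrations. Lysed in 2X SDS sample buffer and boiled 15 min. Proteins resolved on 10% SDS-PAGE and transferred to PVDF. Probed with MELK, mTOR or p-mTOR antibodies, with β-actin/β-tubulin as loading controls. ECL detection, band densitometry, DC50 from nonlinear regression.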
Target sequence in this assay (Q14680 whole entry): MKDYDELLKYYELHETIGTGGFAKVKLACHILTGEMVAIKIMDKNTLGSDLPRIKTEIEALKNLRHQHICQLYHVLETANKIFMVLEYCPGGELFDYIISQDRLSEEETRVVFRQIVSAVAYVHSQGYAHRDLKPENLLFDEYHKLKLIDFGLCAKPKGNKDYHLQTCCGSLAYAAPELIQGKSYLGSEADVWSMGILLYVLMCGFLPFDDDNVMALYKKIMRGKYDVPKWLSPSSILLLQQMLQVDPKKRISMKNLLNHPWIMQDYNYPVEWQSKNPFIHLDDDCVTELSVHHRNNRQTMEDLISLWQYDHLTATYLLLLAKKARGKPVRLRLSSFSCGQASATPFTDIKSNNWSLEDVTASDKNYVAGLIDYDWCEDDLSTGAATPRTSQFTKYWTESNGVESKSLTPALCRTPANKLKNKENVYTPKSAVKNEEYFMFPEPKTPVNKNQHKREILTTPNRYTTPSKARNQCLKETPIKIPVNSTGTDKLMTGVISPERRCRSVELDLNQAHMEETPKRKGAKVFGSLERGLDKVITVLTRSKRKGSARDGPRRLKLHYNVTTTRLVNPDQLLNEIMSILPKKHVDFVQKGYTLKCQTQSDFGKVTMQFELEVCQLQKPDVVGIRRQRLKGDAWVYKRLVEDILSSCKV
Target sequence in this assay (Q96SW2 whole entry): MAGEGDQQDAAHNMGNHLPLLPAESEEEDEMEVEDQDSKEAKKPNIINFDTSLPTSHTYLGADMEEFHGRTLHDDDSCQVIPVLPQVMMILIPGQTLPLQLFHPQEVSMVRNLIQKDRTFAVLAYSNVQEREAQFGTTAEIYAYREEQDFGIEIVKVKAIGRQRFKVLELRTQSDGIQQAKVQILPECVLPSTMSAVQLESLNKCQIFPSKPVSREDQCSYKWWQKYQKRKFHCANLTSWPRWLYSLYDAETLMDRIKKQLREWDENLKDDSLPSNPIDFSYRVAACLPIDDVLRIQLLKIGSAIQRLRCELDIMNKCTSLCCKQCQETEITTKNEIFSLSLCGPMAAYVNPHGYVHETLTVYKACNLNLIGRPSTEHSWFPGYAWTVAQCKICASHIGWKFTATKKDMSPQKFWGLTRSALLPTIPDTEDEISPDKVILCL

[2] = target: T1, Protein cereblon/Maternal embryonic leucine zipper kinase; test: PROTAC activity at CRBN/MELK in human Ramos cells assessed as residual activity at 5 uM measured after 48 hrs by immunoblot analysis relative to control; type: cell-based
Target sequence in this assay (Q14680 whole entry, looked up): as the sequence (Q14680 whole entry) above
Target sequence in this assay (Q96SW2 whole entry, looked up): as the sequence (Q96SW2 whole entry) above

[3] = Selectivity ratio of CC50 for human MDA-MB-231 cells to IC50 for human Ramos cells
MDA-MB-231 = test: Cytotoxicity against human MDA-MB-231 cells assessed as inhibition of cell growth measured after 72 to 96 hrs by CCK-8 method; type: functional; conditions: time 72-96 hrs
How it was run: (§2)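 MDA-MB-231 grown in DMEM with 10% FBS, 1% pen-strep, 1% NEAA and 50 μM 2-mercaptoethanol at 37°C, 5% CO₂. Plated at 3000 cells/well with compound diluted in medium from DMSO stock. Incubated 72–96 h, then CCK-8 added for 4 h. Absorbance read at 450 nm, normalized to DMSO-treated cells. EC50 from nonlinear regression.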

[4] = target: T1, Protein cereblon/Maternal embryonic leucine zipper kinase; test: PROTAC activity at CRBN/MELK in human Ramos cells assessed as induction of MELK degradation by immunoblot analysis relative to control; type: cell-based; how it was run: as §1
Target sequence in this assay (Q14680 whole entry, looked up): as the sequence (Q14680 whole entry) above
Target sequence in this assay (Q96SW2 whole entry, looked up): as the sequence (Q96SW2 whole entry) above

Ramos [5] = test: Cytotoxicity against human Ramos cells assessed as inhibition of cell growth measured after 72 to 96 hrs by CCK-8 method; type: functional, cell-based
How it was run: as §2, with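 “Ramos” for “MDA-MB-231”, “RPMI 1640” for “DMEM”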

[6] = target: T1, Protein cereblon/Maternal embryonic leucine zipper kinase; test: PROTAC activity at CRBN/MELK in human Ramos cells assessed as degradation of MELK by measuring half life at 20 uM measured for 48 hrs by Western blot analysis; type: cell-based
Target sequence in this assay (Q14680 whole entry, looked up): as the sequence (Q14680 whole entry) above
Target sequence in this assay (Q96SW2 whole entry, looked up): as the sequence (Q96SW2 whole entry) above

[7] = target: T1, Protein cereblon/Maternal embryonic leucine zipper kinase; test: PROTAC activity at CRBN/MELK in human Ramos cells assessed as degradation of MELK at 20 uM pretreated with MLN4924 followed by compound addition and measured after 24 hrs by immunoblot analysis; type: cell-based
Target sequence in this assay (Q14680 whole entry, looked up): as the sequence (Q14680 whole entry) above
Target sequence in this assay (Q96SW2 whole entry, looked up): as the sequence (Q96SW2 whole entry) above

[8] = target: T1, Protein cereblon/Maternal embryonic leucine zipper kinase; test: PROTAC activity at CRBN/MELK in human Ramos cells assessed as degradation of MELK at 20 uM pretreated with MG132 followed by compound addition and measured after 24 hrs by immunoblot analysis; type: cell-based
Target sequence in this assay (Q14680 whole entry, looked up): as the sequence (Q14680 whole entry) above
Target sequence in this assay (Q96SW2 whole entry, looked up): as the sequence (Q96SW2 whole entry) above

Ramos [9] = test: Upregulation of MELK mRNA level in human Ramos cells at 20 uM incubated for 24 hrs by qPCR analysis; type: functional, cell-based
How it was run: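 Ramos cells in 6-well plates exposed to 20 μM compound or DMSO for 24 h. MELK mRNA measured by qPCR with MELK-specific primers. Relative expression by the 2^-ΔΔCt method, normalized to 18S mRNA (actin also stated as internal control). Run in triplicate.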

DOHH-2 = test: Upregulation of MELK mRNA level in human DOHH-2 cells at 20 uM incubated for 24 hrs by qPCR analysis; type: functional, cell-based
[10] = target: T1, Protein cereblon/Maternal embryonic leucine zipper kinase; test: PROTAC activity at CRBN/MELK in human Ramos cells assessed as inhibition of mTOR phosphorylation at upto 64 uM measured after 24 hrs Western blot analysis; type: cell-based; how it was run: as §1
Target sequence in this assay (Q14680 whole entry, looked up): as the sequence (Q14680 whole entry) above
Target sequence in this assay (Q96SW2 whole entry, looked up): as the sequence (Q96SW2 whole entry) above

[11] = target: T1, Protein cereblon/Maternal embryonic leucine zipper kinase; test: PROTAC activity at CRBN/MELK in human Ramos cells assessed as inhibition of mTOR phosphorylation measured after 24 hrs Western blot analysis; type: cell-based; how it was run: as §1
Target sequence in this assay (Q14680 whole entry): as the sequence (Q14680 whole entry) above
Target sequence in this assay (Q96SW2 whole entry): as the sequence (Q96SW2 whole entry) above

Ramos [12] = test: Induction of apoptosis in human Ramos cells assessed as viable cells at 20 uM measured after 24 hrs by Annexin V-FITC and propidium iodide staining based flow cytometry analysis (reference value: 84.9%); type: functional; conditions: read-out: Activity
How it was run: (§3)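 Ramos cells, 1×10^6 per well in 6-well plates, treated with compound or DMSO for 24 h. Washed in cold PBS, resuspended in Annexin V binding buffer, stained with Annexin V-FITC and propidium iodide. Populations quantified by flow cytometry.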

Ramos [13] = test: Induction of apoptosis in human Ramos cells assessed as early apoptotic cells at 20 uM measured after 24 hrs by Annexin V-FITC and propidium iodide staining based flow cytometry analysis (reference value: 9.69%); type: functional; how it was run: as §3
Ramos [14] = test: Induction of apoptosis in human Ramos cells assessed as late apoptotic cells at 20 uM measured after 24 hrs by Annexin V-FITC and propidium iodide staining based flow cytometry analysis (reference value: 5.05%); type: functional; how it was run: as §3
Ramos [15] = test: Induction of apoptosis in human Ramos cells assessed as necrotic cells at 20 uM measured after 24 hrs by Annexin V-FITC and propidium iodide staining based flow cytometry analysis (reference value: 0.34%); type: functional; how it was run: as §3
Ramos [16] = test: Induction of apoptosis in human Ramos cells at 20 uM measured after 24 hrs by calcein-AM/propidium iodide staining based fluorescence microscopic analysis; type: functional, cell-based
How it was run: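 Ramos cells, 2×10^5 per well in 12-well plates, exposed to compound or DMSO for 24 h. Washed in cold PBS, then stained with calcein-AM/propidium iodide working solution for 30 min at 37°C in the dark. Examined by fluorescence microscopy.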

Ramos [17] = test: Induction of cell cycle arrest in human Ramos cells assessed as accumulation of cells at G2/M phase at 10 uM measured after 24 hrs by propidium iodide staining based flow cytometry analysis; type: functional
How it was run: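 Ramos cells exposed to compound or DMSO for 24 h, washed in cold PBS and fixed overnight in 70% ethanol. Stained with propidium iodide for 30 min at 37°C in the dark. Cell-cycle phase distribution determined by flow cytometry.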

HUVEC = test: Cytotoxicity against human HUVEC cells at 4 uM measured after 24 hrs by tube formation assay; type: toxicity, cell-based
How it was run: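 HUVEC, 3×10^4 cells/well, seeded on Matrigel-coated wells (Matrigel set 4 h at 37°C) in medium containing compound. Tubes imaged by optical microscopy and quantified by image analysis. Three independent experiments.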

DC50 [1]: < 5 µM | Activity [2]: 37.7%
Compound: CC(C)COc1cnccc1-c1cnn(-c2ccc(N3CCN(Cc4cn(CCCCCCCNc5ccc6c(c5)C(=O)N(C5CCC(=O)NC5=O)C6=O)nn4)CC3)cc2)c1 (centres undefined)

DC50 [1]: 2.1 µM | Emax [4]: 91.6% | Activity [2]: 14.3% | T1/2 [6]: < 3 h | Activity [7]: inactive | Activity [8]: inactive | Activity [10]: Active | EC50 [11]: 2.3 µM
Compound: CC(C)COc1cnccc1-c1cnn(-c2ccc(N3CCN(Cc4cn(CCOCCOCCNc5ccc6c(c5)C(=O)N(C5CCC(=O)NC5=O)C6=O)nn4)CC3)cc2)c1 (centres undefined)
Ratio CC50/IC50 [3]: 7.6 | CC50 (MDA-MB-231): 13.8 µM | EC50 (Ramos [5]): 1.8 µM | Activity (Ramos [9]): Active | Activity (DOHH-2): Active | viability at 20 µM (Ramos [12]): 44.9% | Activity (Ramos [13]): 42.1% | Activity (Ramos [14]): 12.8% | Activity (Ramos [15]): 0.25% | Activity (Ramos [16]): Active | Activity (Ramos [17]): Active | Activity (HUVEC): Non-Toxic

DC50 [1]: < 5 µM | Activity [2]: 42.7%
Compound: CC(C)COc1cnccc1-c1cnn(-c2ccc(N3CCN(Cc4cn(CCOCCOCCOCCOCCNc5ccc6c(c5)C(=O)N(C5CCC(=O)NC5=O)C6=O)nn4)CC3)cc2)c1 (centres undefined)

DC50 [1]: < 5 µM | Activity [2]: 49.6%
Compound: CC(C)COc1cnccc1-c1cnn(-c2ccc(N3CCN(Cc4cn(CCOCCOCCOCCNc5ccc6c(c5)C(=O)N(C5CCC(=O)NC5=O)C6=O)nn4)CC3)cc2)c1 (centres undefined)

Compound: COc1cc(-c2cn[nH]c2)ccc1C(=O)Nc1ccc2c(c1)CCNCC2
Ratio CC50/IC50 [3]: 0.9 | CC50 (MDA-MB-231): 7.9 µM | IC50 (Ramos [5]): 9.1 µM

Compound: CN1CCN(c2ccc(-n3cc(-c4ccncc4OCC4CCNCC4)cn3)cc2)CC1
Ratio CC50/IC50 [3]: 0.7 | CC50 (MDA-MB-231): 2.3 µM | IC50 (Ramos [5]): 3.4 µM

DC50 [1]: < 5 µM | Activity [2]: 49.3%
Compound: CC(C)COc1cnccc1-c1cnn(-c2ccc(N3CCN(Cc4cn(CCOCCNc5ccc6c(c5)C(=O)N(C5CCC(=O)NC5=O)C6=O)nn4)CC3)cc2)c1 (centres undefined)
